From ChEMBL document CHEMBL5058577, “EUbOPEN Chemogenomics Library 2 (Multiplex)” (2022)

Test system: Fibroblast
Assay: Multiplex assay against human fibroblast
Type: toxicity, cell-based
Outline: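 Live cells carried four stains from seeding: Hoechst33342, BioTracker Green Microtubule Cytoskeleton Dye, MitoTracker Red and Annexin V Alexa Fluor 680. They were imaged on a CQ1 microscope at 37°C and 5% CO2 after compound addition. Using CellPathfinder machine-learning gating, cells were split into Hoechst high-intensity objects or normal cells, normal cells into healthy, pyknosed or fragmented nuclei, and pyknosed cells into mitotic or apoptotic; tubulin, mitochondrial-mass and membrane-permeability phenotypes are per cents of healthy-nucleus cells.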

[1] = 12 h, 1 µM, compound concentration 1 uM, replicate 1
[2] = 12 h, 1 µM, compound concentration 1 uM, replicate 2
[3] = 12 h, 10 µM, compound concentration 10 uM, replicate 1
[4] = 12 h, 10 µM, compound concentration 10 uM, replicate 2
[5] = 24 h, 1 µM, compound concentration 1 uM, replicate 1
[6] = 24 h, 1 µM, compound concentration 1 uM, replicate 2
[7] = 24 h, 10 µM, compound concentration 10 uM, replicate 1
[8] = 24 h, 10 µM, compound concentration 10 uM, replicate 2
[9] = 48 h, 1 µM, compound concentration 1 uM, replicate 1
[10] = 48 h, 1 µM, compound concentration 1 uM, replicate 2
[11] = 48 h, 10 µM, compound concentration 10 uM, replicate 1
[12] = 48 h, 10 µM, compound concentration 10 uM, replicate 2

COCCCN1CCC(NC(=O)c2cc(Cl)c(N)c3c2OCC3)CC1 [PRUCALOPRIDE]
Population Apoptotic (%) [1]: 33%
Population Fragmented Nuclei (%) [1]: 20%
Population Healthy Nuclei (%) [1]: 62%
Population Hoechst High Intensity Objects (%) [1]: 3%
Population Membrane Permeable-Phenotype (%) [1]: 0%
Population Mitochondria Different-Phenotype (%) [1]: 3%
Population Mitotic Cells (%) [1]: 66%
Population Normal (%) [1]: 96%
Population Pyknosed Nuclei (%) [1]: 16%
Population Tubulin-Different-Phenotype (%) [1]: 30%
Total Cell Count [1]: 132
Population Apoptotic (%) [2]: 48%
Population Fragmented Nuclei (%) [2]: 31%
Population Healthy Nuclei (%) [2]: 48%
Population Hoechst High Intensity Objects (%) [2]: 4%
Population Membrane Permeable-Phenotype (%) [2]: 5%
Population Mitochondria Different-Phenotype (%) [2]: 8%
Population Mitotic Cells (%) [2]: 52%
Population Normal (%) [2]: 95%
Population Pyknosed Nuclei (%) [2]: 20%
Population Tubulin-Different-Phenotype (%) [2]: 51%
Total Cell Count [2]: 130
Population Apoptotic (%) [3]: 30%
Population Fragmented Nuclei (%) [3]: 12%
Population Healthy Nuclei (%) [3]: 66%
Population Hoechst High Intensity Objects (%) [3]: 0%
Population Membrane Permeable-Phenotype (%) [3]: 1%
Population Mitochondria Different-Phenotype (%) [3]: 7%
Population Mitotic Cells (%) [3]: 70%
Population Normal (%) [3]: 99%
Population Pyknosed Nuclei (%) [3]: 20%
Population Tubulin-Different-Phenotype (%) [3]: 31%
Total Cell Count [3]: 144
Population Apoptotic (%) [4]: 35%
Population Fragmented Nuclei (%) [4]: 28%
Population Healthy Nuclei (%) [4]: 46%
Population Hoechst High Intensity Objects (%) [4]: 11%
Population Membrane Permeable-Phenotype (%) [4]: 7%
Population Mitochondria Different-Phenotype (%) [4]: 3%
Population Mitotic Cells (%) [4]: 64%
Population Normal (%) [4]: 88%
Population Pyknosed Nuclei (%) [4]: 25%
Population Tubulin-Different-Phenotype (%) [4]: 55%
Total Cell Count [4]: 153
Population Apoptotic (%) [5]: 48%
Population Fragmented Nuclei (%) [5]: 20%
Population Healthy Nuclei (%) [5]: 57%
Population Hoechst High Intensity Objects (%) [5]: 2%
Population Membrane Permeable-Phenotype (%) [5]: 0%
Population Mitochondria Different-Phenotype (%) [5]: 3%
Population Mitotic Cells (%) [5]: 51%
Population Normal (%) [5]: 97%
Population Pyknosed Nuclei (%) [5]: 21%
Population Tubulin-Different-Phenotype (%) [5]: 25%
Total Cell Count [5]: 136
Population Apoptotic (%) [6]: 72%
Population Fragmented Nuclei (%) [6]: 36%
Population Healthy Nuclei (%) [6]: 49%
Population Hoechst High Intensity Objects (%) [6]: 7%
Population Membrane Permeable-Phenotype (%) [6]: 7%
Population Mitochondria Different-Phenotype (%) [6]: 4%
Population Mitotic Cells (%) [6]: 27%
Population Normal (%) [6]: 92%
Population Pyknosed Nuclei (%) [6]: 14%
Population Tubulin-Different-Phenotype (%) [6]: 50%
Total Cell Count [6]: 138
Population Apoptotic (%) [7]: 63%
Population Fragmented Nuclei (%) [7]: 10%
Population Healthy Nuclei (%) [7]: 74%
Population Hoechst High Intensity Objects (%) [7]: 6%
Population Membrane Permeable-Phenotype (%) [7]: 1%
Population Mitochondria Different-Phenotype (%) [7]: 6%
Population Mitotic Cells (%) [7]: 36%
Population Normal (%) [7]: 93%
Population Pyknosed Nuclei (%) [7]: 15%
Population Tubulin-Different-Phenotype (%) [7]: 30%
Total Cell Count [7]: 128
Population Apoptotic (%) [8]: 30%
Population Fragmented Nuclei (%) [8]: 24%
Population Healthy Nuclei (%) [8]: 57%
Population Hoechst High Intensity Objects (%) [8]: 5%
Population Membrane Permeable-Phenotype (%) [8]: 11%
Population Mitochondria Different-Phenotype (%) [8]: 3%
Population Mitotic Cells (%) [8]: 69%
Population Normal (%) [8]: 94%
Population Pyknosed Nuclei (%) [8]: 18%
Population Tubulin-Different-Phenotype (%) [8]: 56%
Total Cell Count [8]: 148
Population Apoptotic (%) [9]: 50%
Population Fragmented Nuclei (%) [9]: 25%
Population Healthy Nuclei (%) [9]: 60%
Population Hoechst High Intensity Objects (%) [9]: 4%
Population Membrane Permeable-Phenotype (%) [9]: 2%
Population Mitochondria Different-Phenotype (%) [9]: 3%
Population Mitotic Cells (%) [9]: 50%
Population Normal (%) [9]: 95%
Population Pyknosed Nuclei (%) [9]: 14%
Population Tubulin-Different-Phenotype (%) [9]: 38%
Total Cell Count [9]: 146
Population Fragmented Nuclei (%) [10]: 36%
Population Healthy Nuclei (%) [10]: 49%
Population Hoechst High Intensity Objects (%) [10]: 2%
Population Membrane Permeable-Phenotype (%) [10]: 3%
Population Mitochondria Different-Phenotype (%) [10]: 6%
Population Normal (%) [10]: 97%
Population Pyknosed Nuclei (%) [10]: 13%
Population Tubulin-Different-Phenotype (%) [10]: 53%
Total Cell Count [10]: 132
Population Apoptotic (%) [11]: 64%
Population Fragmented Nuclei (%) [11]: 22%
Population Healthy Nuclei (%) [11]: 66%
Population Hoechst High Intensity Objects (%) [11]: 2%
Population Membrane Permeable-Phenotype (%) [11]: 1%
Population Mitochondria Different-Phenotype (%) [11]: 6%
Population Mitotic Cells (%) [11]: 35%
Population Normal (%) [11]: 97%
Population Pyknosed Nuclei (%) [11]: 10%
Population Tubulin-Different-Phenotype (%) [11]: 38%
Total Cell Count [11]: 136
Population Apoptotic (%) [12]: 62%
Population Fragmented Nuclei (%) [12]: 34%
Population Healthy Nuclei (%) [12]: 48%
Population Hoechst High Intensity Objects (%) [12]: 6%
Population Membrane Permeable-Phenotype (%) [12]: 7%
Population Mitochondria Different-Phenotype (%) [12]: 7%
Population Mitotic Cells (%) [12]: 37%
Population Normal (%) [12]: 93%
Population Pyknosed Nuclei (%) [12]: 17%
Population Tubulin-Different-Phenotype (%) [12]: 57%
Total Cell Count [12]: 146
